Test results as given in ChEMBL document CHEMBL1136886, “Optimization of benzimidazole series as opioid receptor-like 1 (ORL1) antagonists: SAR study directed toward improvement of selectivity over hERG activity” (Bioorg Med Chem Lett, 2009).

Columns and labels:
Nociceptin receptor [1] = target: T1, Nociceptin receptor (Homo sapiens, UniProt P41146); experiment: Displacement of [125I]Tyr14-NC/OFQ from human ORL1 receptor
Method in brief: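 Membrane fractions of CHO cells expressing human ORL1; binding affinity from displacement of radioligand [125I]Tyr14-NC/OFQ.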

[2] = Lipophilicity, log D at pH 7.4 by shake-flask method; assay type: physicochemical; conditions: buffer
[3] = target: Voltage-gated inwardly rectifying potassium channel KCNH2 (Homo sapiens, UniProt Q12809); experiment: Displacement of [35S]MK499 from human ERG expressed in HEK293 cells
Voltage-gated inwardly rectifying potassium channel KCNH2, sequence (Q12809 whole entry): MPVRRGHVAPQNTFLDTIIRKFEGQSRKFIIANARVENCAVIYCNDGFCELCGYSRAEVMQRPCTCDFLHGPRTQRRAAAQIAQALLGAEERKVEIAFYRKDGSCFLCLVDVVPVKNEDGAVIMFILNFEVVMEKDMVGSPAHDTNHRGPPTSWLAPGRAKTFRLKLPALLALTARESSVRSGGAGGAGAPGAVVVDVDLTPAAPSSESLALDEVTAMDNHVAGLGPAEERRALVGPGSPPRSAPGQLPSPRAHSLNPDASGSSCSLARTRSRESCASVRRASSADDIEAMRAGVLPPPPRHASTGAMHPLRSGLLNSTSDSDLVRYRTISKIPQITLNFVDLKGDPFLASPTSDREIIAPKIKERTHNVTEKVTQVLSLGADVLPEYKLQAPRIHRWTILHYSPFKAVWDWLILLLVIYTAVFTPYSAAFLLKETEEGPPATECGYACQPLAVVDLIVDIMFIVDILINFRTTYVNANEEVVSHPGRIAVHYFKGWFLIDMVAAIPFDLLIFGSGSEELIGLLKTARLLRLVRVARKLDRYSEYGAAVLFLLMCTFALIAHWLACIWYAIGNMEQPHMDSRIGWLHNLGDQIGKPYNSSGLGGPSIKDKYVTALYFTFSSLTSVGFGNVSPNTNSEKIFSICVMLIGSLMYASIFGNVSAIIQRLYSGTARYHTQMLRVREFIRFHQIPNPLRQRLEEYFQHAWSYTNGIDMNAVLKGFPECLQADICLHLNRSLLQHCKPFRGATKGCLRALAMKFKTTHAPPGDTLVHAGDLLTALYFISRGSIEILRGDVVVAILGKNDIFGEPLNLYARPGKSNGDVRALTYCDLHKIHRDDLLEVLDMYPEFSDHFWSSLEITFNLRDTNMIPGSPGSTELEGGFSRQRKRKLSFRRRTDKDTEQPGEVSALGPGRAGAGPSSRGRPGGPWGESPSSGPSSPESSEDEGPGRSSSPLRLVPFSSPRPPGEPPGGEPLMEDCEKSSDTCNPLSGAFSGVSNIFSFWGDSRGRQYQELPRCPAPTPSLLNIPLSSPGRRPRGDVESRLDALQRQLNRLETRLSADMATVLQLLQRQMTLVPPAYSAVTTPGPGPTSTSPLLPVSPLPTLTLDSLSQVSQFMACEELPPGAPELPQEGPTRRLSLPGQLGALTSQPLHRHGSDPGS

Nociceptin receptor [4] = target: T1, Nociceptin receptor; experiment: Antagonist activity at ORL1 receptor expressed in CHO cells assessed as inhibition of NC/OFQ-stimulated [35S]GTPgammaS binding; assay type: functional, cell-based
Method in brief: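 Membrane fractions of CHO cells expressing ORL1 used; functional activity measured by [35S]GTPγS binding to G proteins.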

Mu-type opioid receptor = Mu-type opioid receptor (Homo sapiens, UniProt P35372); experiment: Displacement of [3H]diprenorphin from human cloned mu opioid receptor expressed in CHO cells; assay type: cell-based
Mu-type opioid receptor, sequence (P35372 whole entry): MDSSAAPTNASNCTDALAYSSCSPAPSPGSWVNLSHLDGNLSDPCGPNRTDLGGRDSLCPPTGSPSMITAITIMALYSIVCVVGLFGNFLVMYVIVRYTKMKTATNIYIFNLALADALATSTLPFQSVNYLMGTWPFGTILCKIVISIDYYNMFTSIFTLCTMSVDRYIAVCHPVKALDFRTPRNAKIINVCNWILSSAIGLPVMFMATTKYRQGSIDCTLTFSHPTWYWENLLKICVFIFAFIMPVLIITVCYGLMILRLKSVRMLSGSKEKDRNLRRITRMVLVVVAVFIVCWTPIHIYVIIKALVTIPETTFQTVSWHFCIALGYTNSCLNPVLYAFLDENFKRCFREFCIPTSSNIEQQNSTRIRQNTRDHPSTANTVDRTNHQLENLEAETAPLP

[5] = target: Kappa-type opioid receptor (Homo sapiens, UniProt P41145); experiment: Displacement of [3H]U69593 from human cloned kappa opioid receptor expressed in CHO cells; assay type: cell-based
Kappa-type opioid receptor, sequence (P41145 whole entry): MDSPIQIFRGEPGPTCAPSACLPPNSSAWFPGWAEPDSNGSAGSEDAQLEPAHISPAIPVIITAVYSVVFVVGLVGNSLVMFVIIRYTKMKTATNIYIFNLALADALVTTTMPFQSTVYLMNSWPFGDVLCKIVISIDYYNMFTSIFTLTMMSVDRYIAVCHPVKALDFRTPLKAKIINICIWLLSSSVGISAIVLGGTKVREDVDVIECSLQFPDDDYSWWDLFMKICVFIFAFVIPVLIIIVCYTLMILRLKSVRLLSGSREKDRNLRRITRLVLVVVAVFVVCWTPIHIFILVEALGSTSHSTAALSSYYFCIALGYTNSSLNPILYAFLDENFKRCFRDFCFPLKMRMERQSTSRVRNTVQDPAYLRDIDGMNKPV

T1 sequence (P41146 whole entry): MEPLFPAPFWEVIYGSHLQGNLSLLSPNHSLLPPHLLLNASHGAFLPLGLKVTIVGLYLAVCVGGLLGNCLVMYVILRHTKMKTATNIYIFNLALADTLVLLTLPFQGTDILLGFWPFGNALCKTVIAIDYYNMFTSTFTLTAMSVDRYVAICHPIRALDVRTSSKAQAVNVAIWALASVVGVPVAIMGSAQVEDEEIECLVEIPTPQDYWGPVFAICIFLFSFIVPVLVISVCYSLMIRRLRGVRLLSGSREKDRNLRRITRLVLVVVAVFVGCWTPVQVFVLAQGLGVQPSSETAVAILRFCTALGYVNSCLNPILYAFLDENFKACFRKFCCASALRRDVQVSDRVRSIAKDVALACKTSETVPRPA

Row | Structure (SMILES) | IC50 (Nociceptin receptor [1]) [nM] | logD [2] | IC50 [3] [nM] | IC50 (Nociceptin receptor [4]) [nM] | IC50 (Mu-type opioid receptor) [nM] | IC50 [5] [nM]
1 | C[C@@H]1CN(CC(F)(F)F)CCN1c1cc2[nH]c(SC(C)(C)C)nc2cc1Cl | 630 | – | – | – | – | –
2 | CCN1CCN(c2cc3[nH]c(S[C@]4(C)CC[C@@H](NC(C)=O)CC4)nc3cc2Cl)CC1 | 1.9 | 2.5 | > 10000 | 1.1 | – | –
3 | C[C@@H]1CN(CCC#N)CCN1c1cc2[nH]c(SC(C)(C)C)nc2cc1Cl | 27 | – | > 10000 | 6.4 | – | –
4 | CCN1CCN(c2cc3[nH]c(S[C@]4(C)CC[C@@H](N5CCCC5=O)CC4)nc3cc2Cl)CC1 | 1.4 | 2.9 | > 10000 | 0.55 | – | –
5 | CCOC(=O)N1CCC(C)(Sc2nc3cc(Cl)c(N4CCN(CC)CC4)cc3[nH]2)CC1 | 4.3 | – | – | 1.1 | – | –
6 | CCN1CCN(c2cc3[nH]c(S[C@]4(C)CC[C@@H](c5nnco5)CC4)nc3cc2Cl)CC1 | 1.1 | – | – | 0.59 | – | –
7 | CCN1CCN(c2cc3[nH]c(S[C@]4(C)CC[C@@H](N(C)C(C)=O)CC4)nc3cc2Cl)CC1 | 0.81 | 2.7 | – | 1.3 | 840 | 160
8 | CCN1CCN(c2cc3[nH]c(SC(C)(C)C)nc3cc2Cl)CC1 | 22 | – | – | – | – | –
9 | CCN1CCN(c2cc3[nH]c(S[C@]4(C)CC[C@@H](c5nnn(C)n5)CC4)nc3cc2Cl)CC1 | 2.2 | 3.1 | – | 0.9 | – | –
10 | CCN1CCN(c2cc3[nH]c(S[C@]4(C)CC[C@@H](c5nnnn5C)CC4)nc3cc2Cl)CC1 | 7.4 | 2.3 | – | 3.7 | – | –
11 | C[C@@H]1CN(CC#N)CCN1c1cc2[nH]c(SC(C)(C)C)nc2cc1Cl | 61 | – | – | – | – | –
12 | CCN1CCN(c2cc3[nH]c(S[C@]4(C)CC[C@@H](NS(C)(=O)=O)CC4)nc3cc2Cl)CC1 | 2.1 | 2.5 | > 10000 | 1.8 | – | –
13 | CCN1CCN(c2cc3[nH]c(SC(C)(C)C)nc3cc2Cl)[C@H](C)C1 | 9.2 | – | 990 | 2.9 | – | –
14 | CCN1CCN(c2cc3[nH]c(S[C@]4(C)CC[C@@H](S(C)(=O)=O)CC4)nc3cc2Cl)CC1 | 6.9 | – | > 10000 | 4 | – | –
15 | CCN1CCN(c2cc3[nH]c(S[C@]4(C)CC[C@@H](c5nc(C)no5)CC4)nc3cc2Cl)CC1 | 1.7 | 3.8 | – | 0.91 | – | –
16 | C[C@@H]1CN(CC(F)F)CCN1c1cc2[nH]c(SC(C)(C)C)nc2cc1Cl | 23 | – | > 10000 | – | – | –
17 | CCN1CCN(c2cc3[nH]c(S[C@]4(C)CC[C@@H](NC(=O)OC)CC4)nc3cc2Cl)CC1 | 2.4 | 3.4 | 3500 | 0.72 | – | –
18 | CCN1CCN(c2cc3[nH]c(S[C@]4(C)CC[C@@H](C(=O)NC)CC4)nc3cc2Cl)CC1 | 1 | – | > 10000 | 1.1 | – | –
19 | CCN1CCN(c2cc3[nH]c(SC(C)(C)CCNC(=O)OC)nc3cc2Cl)CC1 | 21 | – | – | 8.6 | – | –
20 | CCN1CCN(c2cc3[nH]c(S[C@]4(C)CC[C@H](NC(=O)OC)CC4)nc3cc2Cl)CC1 | 9.5 | – | 1500 | 2.1 | – | –
21 | CCN1CCN(c2cc3[nH]c(S[C@]4(C)CC[C@@H](c5nnc(C)o5)CC4)nc3cc2Cl)CC1 | 1.8 | – | – | 7.1 | – | –
22 | CCN1CCN(c2cc3[nH]c(SC4(C)CCC(NC(=O)OC)C4)nc3cc2Cl)CC1 (racemic) | – | – | – | 46 | – | –
23 | CC(=O)CN1CCN(c2cc3[nH]c(SC(C)(C)C)nc3cc2Cl)C(C)C1 (racemic) | – | – | > 10000 | 41 | – | –
24 | C[C@@H]1CN(CCO)CCN1c1cc2[nH]c(SC(C)(C)C)nc2cc1Cl | – | – | 1600 | – | – | –
